Experimental data taken from ChEMBL document CHEMBL3102784, “Salicylanilide diethyl phosphates: synthesis, antimicrobial activity and cytotoxicity” (Bioorg Med Chem, 2014).
In brackets after ≈: the same amount, converted by molar mass. Activity calls are given as the source filed them. The calls are words filed in the database; no cut-off is given here.

How the values were obtained:
Mycobacterium kansasii [1] = assay: Antimycobacterial activity against Mycobacterium kansasii 6509/96 after 14 days; format: functional; conditions: 6509/96, 336 h
Outline: (§1)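 Micromethod MIC in Šula's semisynthetic medium at 37 °C. Compounds added in DMSO at 1000 down to 0.032 µmol/L. Isoniazid standard in sterile water at 0.5–250 µmol/L. Inocula: H37Rv 10^3, M. avium 10^5, M. kansasii 10^4. Read at 14 and 21 d, plus 7 d for M. kansasii.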

Mycobacterium kansasii [2] = assay: Antimycobacterial activity against Mycobacterium kansasii My 235/80 after 21 days; format: functional; conditions: My 235/80, 504 h; outline: as §1
Mycobacterium kansasii [3] = assay: Antimycobacterial activity against Mycobacterium kansasii 6509/96 after 7 days; format: functional; conditions: 6509/96, 168 h; outline: as §1
Mycobacterium avium [4] = assay: Antimycobacterial activity against isoniazid, rifampicin, ethambutol and ofloxacin-resistant Mycobacterium avium My 330/88 after 21 days; format: functional; conditions: My 330/88, 504 h; outline: as §1
Mycobacterium avium [5] = assay: Antimycobacterial activity against isoniazid, rifampicin, ethambutol and ofloxacin-resistant Mycobacterium avium My 330/88 after 14 days; format: functional; conditions: My 330/88, 336 h; outline: as §1
[6] = test system: Mycobacterium tuberculosis; assay: Antimycobacterial activity against Mycobacterium tuberculosis H37Rv My 331/88 after 21 days; format: functional; conditions: H37Rv My 331/88, 504 h; outline: as §1
Mycobacterium kansasii [7] = assay: Antimycobacterial activity against Mycobacterium kansasii 6509/96 after 21 days; format: functional; conditions: 6509/96, 504 h; outline: as §1
Mycobacterium kansasii [8] = assay: Antimycobacterial activity against Mycobacterium kansasii My 235/80 after 14 days; format: functional; conditions: My 235/80, 336 h; outline: as §1
Mycobacterium kansasii [9] = assay: Antimycobacterial activity against Mycobacterium kansasii My 235/80 after 7 days; format: functional; conditions: My 235/80, 168 h; outline: as §1
[10] = test system: Mycobacterium tuberculosis; assay: Antimycobacterial activity against Mycobacterium tuberculosis H37Rv My 331/88 after 14 days; format: functional; conditions: H37Rv My 331/88, 336 h; outline: as §1
Lichtheimia corymbifera [11] = assay: Antifungal activity against Absidia corymbifera 272 after 48 hrs by broth microdilution method; format: functional; conditions: Lichtheimia corymbifera, 272, 48 h
Outline: (§2)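 Broth microdilution in RPMI 1640 with glutamine, fluconazole as reference. For yeasts, MIC is ≥80% growth reduction (IC80) versus control. For filamentous fungi, the value is expressed as IC50. Readings at 24 and 48 h.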

Klebsiella pneumoniae [12] = assay: Antibacterial activity against ESBL-positive Klebsiella pneumoniae J 14368/08 at 500 micromol/L after 24 to 48 hrs by broth microdilution method; format: functional, organism-based
Outline: (§3)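 Broth microdilution in Mueller–Hinton broth, compounds dissolved in DMSO, tested over a dilution series from 500 downward. MIC taken as ≥95% growth reduction (IC95) versus drug-free control. Benzylpenicillin comparator. Readings at 24 and 48 h.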

[13] = test system: Staphylococcus epidermidis; assay: Antibacterial activity against Staphylococcus epidermidis H 6966/08 after 48 hrs by broth microdilution method; format: functional; conditions: H 6966/08, 48 h; outline: as §3
[14] = test system: Trichophyton mentagrophytes; assay: Antifungal activity against Trichophyton mentagrophytes 445 after 72 hrs by broth microdilution method; format: functional; conditions: Trichophyton mentagrophytes, 445, 72 h
Outline: (§4)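 Filamentous dermatophyte tested by broth microdilution in RPMI 1640 with glutamine, fluconazole as reference. Value expressed as IC50 relative to growth control. Read at 72 and 120 h.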

Staphylococcus aureus [15] = assay: Antibacterial activity against Staphylococcus aureus CCM 4516/08 after 24 hrs by broth microdilution method; format: functional; conditions: CCM 4516/08, 24 h; outline: as §3
Candida tropicalis = assay: Antifungal activity against Candida tropicalis 156 at 500 micromol/L after 24 to 48 hrs by broth microdilution method; format: functional, organism-based; outline: as §2
Nakaseomyces glabratus = assay: Antifungal activity against Candida glabrata 20/I at 500 micromol/L after 24 to 48 hrs by broth microdilution method; format: functional, organism-based; outline: as §2
Staphylococcus aureus [16] = assay: Antibacterial activity against Staphylococcus aureus CCM 4516/08 after 48 hrs by broth microdilution method; format: functional; conditions: CCM 4516/08, 48 h; outline: as §3
Pichia kudriavzevii [17] = assay: Antifungal activity against Candida krusei E28 after 48 hrs by broth microdilution method; format: functional; conditions: E28, 48 h; outline: as §2
Aspergillus fumigatus [18] = assay: Antifungal activity against Aspergillus fumigatus 231 after 48 hrs by broth microdilution method; format: functional; conditions: Aspergillus fumigatus, 231, 48 h; outline: as §2
Aspergillus fumigatus [19] = assay: Antifungal activity against Aspergillus fumigatus 231 after 24 hrs by broth microdilution method; format: functional; conditions: Aspergillus fumigatus, 231, 24 h; outline: as §2
Pichia kudriavzevii [20] = assay: Antifungal activity against Candida krusei E28 after 24 hrs by broth microdilution method; format: functional; conditions: E28, 24 h; outline: as §2
Klebsiella pneumoniae [21] = assay: Antibacterial activity against Klebsiella pneumoniae D 11750/08 at 500 micromol/L after 24 to 48 hrs by broth microdilution method; format: functional, organism-based; outline: as §3
Lichtheimia corymbifera [22] = assay: Antifungal activity against Absidia corymbifera 272 after 24 hrs by broth microdilution method; format: functional; conditions: Lichtheimia corymbifera, 272, 24 h; outline: as §2
HepG2 = assay: Cytotoxicity against human HepG2 cells after 24 hrs by CellTiter assay; format: cell-based; conditions: HepG2, 24 h
Outline: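 HepG2 cells (passage 27–33) in MEM with 10% FBS, L-glutamine and NEAA, seeded at 1×10^4 per well. Treated next day with compounds at 0.1–100 µM (or 0.1–25 µmol/L), triplicates, <1% DMSO, for 24 h at 37 °C, 5% CO2. MTS reagent added for 2 h, absorbance read at 490 nm. IC50 taken against untreated (100%) and 10% DMSO (0%) controls.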

Candida albicans [23] = assay: Antifungal activity against Candida albicans ATCC 44859 after 24 hrs by broth microdilution method; format: functional; conditions: ATCC 44859, 24 h; outline: as §2
Pseudomonas aeruginosa = assay: Antibacterial activity against Pseudomonas aeruginosa CCM 1961 at 500 micromol/L after 24 to 48 hrs by broth microdilution method; format: functional, organism-based; outline: as §3
Escherichia coli = assay: Antibacterial activity against Escherichia coli CCM 4517 at 500 micromol/L after 24 to 48 hrs by broth microdilution method; format: functional, organism-based; outline: as §3
Enterococcus sp. = assay: Antibacterial activity against Enterococcus sp. J 14365/08 at 500 micromol/L after 24 to 48 hrs by broth microdilution method; format: functional, organism-based; outline: as §3
Staphylococcus aureus [24] = assay: Antibacterial activity against methicillin-resistant Staphylococcus aureus H 5996/08 after 48 hrs by broth microdilution method; format: functional; conditions: H 5996/08, 48 h; outline: as §3
Candida albicans [25] = assay: Antifungal activity against Candida albicans ATCC 44859 after 48 hrs by broth microdilution method; format: functional; conditions: ATCC 44859, 48 h; outline: as §2
Staphylococcus aureus [26] = assay: Antibacterial activity against methicillin-resistant Staphylococcus aureus H 5996/08 after 24 hrs by broth microdilution method; format: functional; conditions: H 5996/08, 24 h; outline: as §3
Trichosporon asahii [27] = assay: Antifungal activity against Trichosporon asahii 1188 after 24 hrs by broth microdilution method; format: functional; conditions: Trichosporon asahii, 1188, 24 h; outline: as §2
Trichosporon asahii [28] = assay: Antifungal activity against Trichosporon asahii 1188 after 48 hrs by broth microdilution method; format: functional; conditions: Trichosporon asahii, 1188, 48 h; outline: as §2
[29] = test system: Staphylococcus epidermidis; assay: Antibacterial activity against Staphylococcus epidermidis H 6966/08 after 24 hrs by broth microdilution method; format: functional; conditions: H 6966/08, 24 h; outline: as §3
[30] = test system: Trichophyton mentagrophytes; assay: Antifungal activity against Trichophyton mentagrophytes 445 after 120 hrs by broth microdilution method; format: functional; conditions: Trichophyton mentagrophytes, 445, 120 h; outline: as §4

In the case of NNC(=O)c1ccncc1 [ISONIAZID], the MIC (Mycobacterium kansasii [1]) is reported as 4 µM (≈ 0.549 µg/mL), the MIC (Mycobacterium kansasii [2]) is reported as > 250 µM and the MIC (Mycobacterium kansasii [3]) is reported as 2 µM (≈ 0.274 µg/mL). The MIC (Mycobacterium avium [4]) was > 250 µM, the MIC (Mycobacterium avium [5]) was 250 µM (≈ 34.3 µg/mL) and the MIC [6] was 1 µM (≈ 0.137 µg/mL). For the same compound, the MIC (Mycobacterium kansasii [7]) was 4 µM (≈ 0.549 µg/mL), the MIC (Mycobacterium kansasii [8]) was > 250 µM and the MIC (Mycobacterium kansasii [9]) was > 250 µM. It also gave an MIC [10] of 0.5 µM (≈ 0.0686 µg/mL).
With CCOP(=O)(OCC)Oc1ccc(Cl)cc1C(=O)Nc1cccc(F)c1 the MIC50 (Lichtheimia corymbifera [11]) was > 500 µM, the MIC (Mycobacterium kansasii [1]) was 32 µM (≈ 12.9 µg/mL) and the Activity (Klebsiella pneumoniae [12]) was “inactive”. The MIC95 [13] was 500 µM (≈ 201 µg/mL), the MIC50 [14] was 62.5 µM (≈ 25.1 µg/mL) and the MIC95 (Staphylococcus aureus [15]) was 125 µM (≈ 50.2 µg/mL). The Activity (Candida tropicalis) was “inactive”, the Activity (Nakaseomyces glabratus) was “inactive” and the MIC95 (Staphylococcus aureus [16]) was 500 µM (≈ 201 µg/mL). The MIC80 (Pichia kudriavzevii [17]) was > 500 µM, the MIC50 (Aspergillus fumigatus [18]) was > 500 µM and the MIC50 (Aspergillus fumigatus [19]) was > 500 µM. The MIC80 (Pichia kudriavzevii [20]) was > 500 µM, the Activity (Klebsiella pneumoniae [21]) was “inactive” and the MIC (Mycobacterium kansasii [2]) was 32 µM (≈ 12.9 µg/mL). For the same compound, the MIC50 (Lichtheimia corymbifera [22]) was > 500 µM, the IC50 (HepG2) was 17.2 µM and the MIC80 (Candida albicans [23]) was > 500 µM. The Activity (Pseudomonas aeruginosa) was “inactive”, the MIC (Mycobacterium kansasii [3]) was 16 µM (≈ 6.43 µg/mL) and the MIC (Mycobacterium avium [4]) was 32 µM (≈ 12.9 µg/mL). For the same compound, the MIC (Mycobacterium avium [5]) was 32 µM (≈ 12.9 µg/mL), the Activity (Escherichia coli) was “inactive” and the Activity (Enterococcus sp.) was “inactive”. For the same compound, the MIC95 (Staphylococcus aureus [24]) was > 500 µM, the MIC80 (Candida albicans [25]) was > 500 µM and the MIC95 (Staphylococcus aureus [26]) was 500 µM (≈ 201 µg/mL). For the same compound, the MIC80 (Trichosporon asahii [27]) was > 500 µM, the MIC [6] was 8 µM (≈ 3.21 µg/mL) and the MIC (Mycobacterium kansasii [7]) was 32 µM (≈ 12.9 µg/mL). The MIC (Mycobacterium kansasii [8]) was 32 µM (≈ 12.9 µg/mL), the MIC (Mycobacterium kansasii [9]) was 16 µM (≈ 6.43 µg/mL) and the MIC80 (Trichosporon asahii [28]) was > 500 µM. For the same compound, the MIC95 [29] was 250 µM (≈ 100 µg/mL), the MIC50 [30] was 62.5 µM (≈ 25.1 µg/mL) and the MIC [10] was 8 µM (≈ 3.21 µg/mL).
